Test results as given in EPA's CvTdb concentration-time database.

Tests used:
Hamster = assay: concentration in plasma after dosing; settings: dosed: 2,4-Dichlorophenoxyacetic acid, 8.0 mg/kg, iv, Male, Syrian Golden
Procedure, shortened: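 Data points giving concentration or amount against time came from published in vivo toxicokinetic studies and from two structured collections. PubMed searching, classifier screening and manual review located the studies. Most points were digitised from plot screenshots using WebPlotDigitizer, the rest were copied from tables, and all keep their reported units.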

Mouse [1] = assay: concentration in plasma after dosing; settings: 0.25 h; dosed: 2-Hydroxy-4-methoxybenzophenone; 500 mg/kg; oral; Male; B6C3F1
Mouse [2] = assay: concentration in plasma after dosing; settings: 0.25 h; dosed: 2-Hydroxy-4-methoxybenzophenone; 50 mg/kg; iv; Female; B6C3F1
Mouse [3] = assay: concentration in plasma after dosing; settings: 10 min; dosed: 2-Hydroxy-4-methoxybenzophenone; 50 mg/kg; iv; Male; B6C3F1
Rat [4] = assay: concentration in plasma after dosing; settings: dosed: 2-Hydroxy-4-methoxybenzophenone, 250 mg/kg, oral, Male, F344
Mouse [5] = assay: concentration in plasma after dosing; settings: 2 h; dosed: 2-Hydroxy-4-methoxybenzophenone; 500 mg/kg; oral; Male; B6C3F1
Rat [6] = assay: concentration in plasma after dosing; settings: dosed: 2-Hydroxy-4-methoxybenzophenone, 100 mg/kg, oral, Female, F344
Mouse [7] = assay: concentration in plasma after dosing; settings: 3 h; dosed: 2-Hydroxy-4-methoxybenzophenone; 250 mg/kg; oral; Female; B6C3F1
Rat [8] = assay: concentration in plasma after dosing; settings: dosed: Methyleugenol, 37 mg/kg, iv, Male, F344
Rat [9] = assay: concentration in plasma after dosing; settings: dosed: Methyleugenol, 37 mg/kg, oral, Male, F344/N
Rat [10] = assay: concentration in plasma after dosing; settings: dosed: Methyleugenol, 37 mg/kg, iv, Female, F344
Rat [11] = assay: concentration in plasma after dosing; settings: dosed: Methyleugenol, 37 mg/kg, iv, Male, F344; remark: listed apart in the source
Rat [12] = assay: concentration in plasma after dosing; settings: dosed: Methyleugenol, 37 mg/kg, oral, Male, F344/N; remark: listed apart in the source
Rat [13] = assay: concentration in plasma after dosing; settings: dosed: Methyleugenol, 37 mg/kg, iv, Male, F344; remark: listed apart in the source
Rat [14] = assay: concentration in plasma after dosing; settings: dosed: Methyleugenol, 37 mg/kg, iv, Female, F344; remark: listed apart in the source
Rat [15] = assay: concentration in liver after dosing; settings: 24 h; dosed: Perfluorohexane-1-sulphonic acid – potassium salt; 16 mg/kg; oral; Female; Harlan Sprague Dawley
Rat [16] = assay: concentration in brain after dosing; settings: 3 h; dosed: Perfluorohexane-1-sulphonic acid – potassium salt; 16 mg/kg; oral; Female; F344
Rat [17] = assay: concentration in liver after dosing; settings: 3 h; dosed: Perfluorohexane-1-sulphonic acid – potassium salt; 16 mg/kg; oral; Female; Harlan Sprague Dawley
Rat [18] = assay: concentration in brain after dosing; settings: 3 h; dosed: Perfluorohexane-1-sulphonic acid – potassium salt; 16 mg/kg; oral; Female; Harlan Sprague Dawley
Rat [19] = assay: concentration in liver after dosing; settings: 48 h; dosed: Perfluorohexane-1-sulphonic acid – potassium salt; 16 mg/kg; oral; Female; Harlan Sprague Dawley
Rat [20] = assay: concentration in liver after dosing; settings: 528 h; dosed: Perfluorohexane-1-sulphonic acid – potassium salt; 16 mg/kg; oral; Female; F344
Rat [21] = assay: concentration in plasma after dosing; settings: dosed: Perfluorohexane-1-sulphonic acid – potassium salt, 4 mg/kg, oral, Male, F344
Rat [22] = assay: concentration in plasma after dosing; settings: 9 h; dosed: Primidone; 80 mg/kg; oral; Male; F344
Rat [23] = assay: concentration in plasma after dosing; settings: 0.5 h; dosed: Primidone; 130 mg/kg; oral; Female; F344
Rat [24] = assay: concentration in plasma after dosing; settings: 0.5 h; dosed: Primidone; 130 mg/kg; oral; Female; F344; remark: listed apart in the source
Rat [25] = assay: concentration in plasma after dosing; settings: 5 min; dosed: Pyridine; 10 mg/kg; iv; Male; F344
Rat [26] = assay: concentration in plasma after dosing; settings: 5 min; dosed: Pyridine; 10 mg/kg; iv; Male; F344; remark: listed apart in the source
Rat [27] = assay: concentration in plasma after dosing; settings: dosed: Pyridine, 25 mg/kg, oral, Male, F344
Rat [28] = assay: concentration in plasma after dosing; settings: dosed: Pyridine, 5 mg/kg, iv, Male, F344
Rat [29] = assay: concentration in plasma after dosing; settings: dosed: Pyridine, 5 mg/kg, oral, Male, F344
Rat [30] = assay: concentration in brain after dosing; settings: 0.5 h; dosed: alpha-Thujone; 25 mg/kg; oral; Male; Harlan Sprague Dawley
Rat [31] = assay: concentration in brain after dosing; settings: 6 h; dosed: alpha-Thujone; 50 mg/kg; oral; Female; Harlan Sprague Dawley
Rat [32] = assay: concentration in brain after dosing; settings: 3 h; dosed: alpha-Thujone; 50 mg/kg; oral; Male; Harlan Sprague Dawley
Rat [33] = assay: concentration in brain after dosing; settings: 10 min; dosed: alpha-Thujone; 50 mg/kg; oral; Female; Harlan Sprague Dawley

O=C(O)COc1ccc(Cl)cc1Cl [2,4-Dichlorophenoxyacetic acid]
Hamster
Settings | concentration in plasma [ng/mL]
0.25 h | 36900
0.5 h | 6320
1 h | 939
2.5 h | 351
2.5 min | 113000
20 min | 26600

O=C(c1ccccc1)c1ccc(O)cc1O [2,4-Dihydroxybenzophenone]
Settings | concentration in plasma [ng/mL]
Mouse [1] | 1980
Mouse [2] | 1260
Mouse [3] | 3890
Mouse [5] | 318
Mouse [7] | 133

concentration in plasma [ng/mL]
Settings | Rat [4] | Rat [6]
0.25 h | 33 | 123
4 h | 90.4 | 77.4

C=CCc1ccc(OC)c(OC)c1 [Methyleugenol]
Settings | concentration in plasma [ng/mL]
Rat [8], 0.25 h | 8180
Rat [8], 1.5 h | 878
Rat [9], 1 h | 59.2
Rat [9], 5 h | 18.6
Rat [10], 0.5 h | 1330
Rat [10], 0.75 h | 535
Rat [11], 0.5 h | 3440
Rat [11], 0.75 h | 3090
Rat [12], 2 min | 8.3
Rat [12], 4 h | 11.2
Rat [13], 3 h | 226
Rat [13], 5 min | 28800
Rat [14], 0.5 h | 1520
Rat [14], 0.75 h | 768

O=S(=O)([O-])C(F)(F)C(F)(F)C(F)(F)C(F)(F)C(F)(F)C(F)(F)F.[K+] [Perfluorohexane-1-sulphonic acid – potassium salt]
Settings | concentration in brain [ng/g] | concentration in liver [ng/g]
Rat [15] | – | 29500
Rat [16] | 1090 | –
Rat [17] | – | 54100
Rat [18] | 1340 | –
Rat [19] | – | 13300
Rat [20] | – | 29800

Rat [21]
Settings | concentration in plasma [ng/mL]
3 h | 29800
192 h | 18200
1200 h | 6240

CCC1(c2ccccc2)C(=O)NCNC1=O [Primidone]
Settings | concentration in plasma [ng/mL]
Rat [22] | 3000
Rat [23] | 35300
Rat [24] | 24000

c1ccncc1 [Pyridine]
Settings | concentration in plasma [ng/mL]
Rat [25] | 2510
Rat [26] | 8970

Settings | concentration in plasma [ng/mL]
Rat [27], 0.5 h | 18700
Rat [27], 6 h | 16200
Rat [28], 0.25 h | 3670
Rat [28], 6 h | 1390
Rat [29], 4 h | 2550
Rat [29], 5 min | 794

CC(C)[C@]12CC(=O)[C@H](C)[C@H]1C2 [alpha-Thujone]
Settings | concentration in brain [ng/g]
Rat [30] | 359
Rat [31] | 200
Rat [32] | 652
Rat [33] | 1800
